In data set [1] the target is Adenosine A2 receptor (Homo sapiens, UniProt P29275+P29274). In words: Inhibition of 5'-(N-ethylcarbamoyl)adenosine-elicited stimulation of adenylate cyclase in human platelet membranes. In kind it is cell membranes.
Data set [2] has as its target T1, Adenosine receptor A1 (Rattus norvegicus) (UniProt P25099).
T1 sequence (whole entry): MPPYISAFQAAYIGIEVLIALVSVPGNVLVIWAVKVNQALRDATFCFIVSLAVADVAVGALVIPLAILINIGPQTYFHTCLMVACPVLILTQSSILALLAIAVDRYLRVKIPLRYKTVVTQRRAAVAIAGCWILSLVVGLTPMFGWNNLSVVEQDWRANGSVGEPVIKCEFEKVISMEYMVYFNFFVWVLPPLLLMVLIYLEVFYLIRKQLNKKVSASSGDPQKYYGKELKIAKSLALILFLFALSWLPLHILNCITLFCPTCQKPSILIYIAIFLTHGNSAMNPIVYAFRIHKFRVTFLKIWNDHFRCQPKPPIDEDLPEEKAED
Briefly: Antagonistic activity against N6-([3H]-phenylisopropyl)adenosine binding to rat brain membrane (Adenosine A1 receptor). In kind it is tissue-based. In outline:
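Competition binding against 1 nM N6-([3H]phenylisopropyl)adenosine at A1 receptors in rat cerebral cortical membranes. A range of xanthine concentrations was tested in triplicate in at least two separate experiments. Values are means with 95% confidence limits.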

The target of data set [3] is T1, Adenosine receptor A1 (Rattus norvegicus). Briefly: Antagonistic activity on N6-([3H]-phenylisopropyl)adenosine binding to rat brain membrane (Adenosine A1 receptor). The format is tissue-based.
Data set [4] in a line: Solubility in water at PH 7.4 in the presence of Tris.HCl buffer. The format is physicochemical. In outline: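 Aqueous solubility measured in Tris-HCl buffer, pH 7.4.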
Data set [5] has as its target Adenosine A2 receptor (Cavia porcellus). In words: Inhibition of stimulation of adenylate cyclase in guinea pig brain slices at A2 receptor (2-chloroadenosine-elicited accumulations of cyclic AMP).

Consider `CCCn1c(=O)c2nc(CC3CCCC3)[nH]c2n(CCC)c1=O`, for which the Kb in data set [1] is 1.9 µM; in data set [2] it was 0.016 µM. For `CCCn1c(=O)c2nc(CC3CCCCC3)[nH]c2n(CCC)c1=O`, the figures for the Kb in data set [1] and in data set [3] were 2.7 µM and 0.039 µM, respectively. `CCCn1c(=O)c2nc(-c3ccc(C(=O)O)cc3)[nH]c2n(CCC)c1=O`: the Kb in data set [3] was 0.2 µM. The solubility in data set [4] was determined as 180 µM.

On to `CCCn1c(=O)c2nc(-c3ccc(C(N)=O)cc3)[nH]c2n(CCC)c1=O`, for which the 50% inhibitory concentration (IC50) in data set [5] was found to be 0.072 µM. The Kb is 0.054 µM in data set [1] and 0.012 µM in data set [3]. For `CCCn1c(=O)c2[nH]c(-c3ccc(O)cc3O)nc2n(CCC)c1=O`, the solubility in data set [4] is 11 µM. In the case of `CCCn1c(=O)c2nc(-c3ccc(OCC(=O)NCCc4ccc(O)cc4)cc3O)[nH]c2n(CCC)c1=O`, the figures for the Kb in data set [1] and in data set [3] were 4.4 µM and 0.016 µM, respectively. The molecule `CCCn1c(=O)c2nc(-c3ccc(OC)cc3)[nH]c2n(CCC)c1=O` yielded a Kb in data set [3] of 0.0037 µM. In addition, in data set [4], the solubility is 14 µM.

Turning to `CCCn1c(=O)c2nc[nH]c2n(CCC)c1=O`, the Kb in data set [2] stood at 0.71 µM. Also, the solubility in data set [4] was determined as 1600 µM. Regarding `CCCn1c(=O)c2nc(-c3cnccn3)[nH]c2n(CCC)c1=O`, the Kb turned out to be 3.6 µM in data set [1] and 0.6 µM in data set [3]. For `CCCn1c(=O)c2nc(-c3ccc(OCC(=O)NCCN(C)C)cc3O)[nH]c2n(CCC)c1=O` the same measures were 0.077 µM and 0.0084 µM. Consider `CCCn1c(=O)c2nc(-c3ccc(OCC(N)=O)cc3O)[nH]c2n(CCC)c1=O`, for which the results for the Kb in data set [1] and in data set [3] were 1.2 µM and 0.0065 µM, respectively. Moreover, in data set [4], the solubility is 5600 µM. As to `CCCn1c(=O)c2nc(-c3ccc(OCC(=O)NCCc4c[nH]cn4)cc3O)[nH]c2n(CCC)c1=O`, the Kb amounted to 2.4 µM in data set [1] and 0.1 µM in data set [3]. On to `CCCn1c(=O)c2nc(-c3ccc(O)cc3O)[nH]c2n(CCC)c1=O`, for which, in data set [3], the Kb was 0.0025 µM.

Take `CCCn1c(=O)c2[nH]c(-c3ccc(C(N)=O)cc3)nc2n(CCC)c1=O`: the solubility in data set [4] was 5 µM. Still for that read-out and setting: then `CCCn1c(=O)c2[nH]c(-c3ccccc3)nc2n(CCC)c1=O`, with 18 µM.

In turn, `CCCn1c(=O)c2nc(C3CCCCC3)[nH]c2n(CCC)c1=O` returned a Kb in data set [1] of 0.19 µM. In data set [4], the solubility is 74 µM. `CCCn1c(=O)c2nc(-c3ccc(O)cc3)[nH]c2n(CCC)c1=O` displayed a Kb in data set [3] of 0.0035 µM. The molecule `CCCn1c(=O)c2[nH]c(-c3ccc(OC)cc3O)nc2n(CCC)c1=O` had a half-maximal inhibitory concentration (IC50) in data set [5] of 0.98 µM. Moreover, the Kb in data set [1] came out at 0.18 µM; in data set [3], 0.0046 µM. In data set [4], the solubility is 18 µM. With `CCCn1c(=O)c2nc(-c3ccc(OCC(=O)NCCN)cc3O)[nH]c2n(CCC)c1=O`, the results for the Kb in data set [1] and in data set [3] were 0.14 µM and 0.0024 µM, respectively. Also, in data set [4], the solubility was determined as 710 µM. In turn, `CCCn1c(=O)c2nc(-c3ccccc3)[nH]c2n(CCC)c1=O` registered a Kb in data set [3] of 0.01 µM.

As for `CCCn1c(=O)c2nc(-c3ccc(OCC(=O)OCC)cc3O)[nH]c2n(CCC)c1=O`, the Kb in data set [1] amounted to 3.8 µM; in data set [3] it was 0.031 µM. On to `CCCn1c(=O)c2[nH]c(C3CCCC3)nc2n(CCC)c1=O` [1,3-DIPROPYL-8-CYCLOPENTYLXANTHINE [DPCPX]], for which the solubility in data set [4] was found to be 31 µM. On to `CCCn1c(=O)c2nc(C3CCNCC3)[nH]c2n(CCC)c1=O`, for which the Kb in data set [1] was found to be 6.9 µM; in data set [3], 0.62 µM. For `CCCn1c(=O)c2nc(-c3ccc(C(=O)NCC(=O)OC)cc3)[nH]c2n(CCC)c1=O` the same measures were 0.24 µM and 0.038 µM. Consider `CCCn1c(=O)c2nc(-c3ccc(OCC(=O)O)cc3O)[nH]c2n(CCC)c1=O`, for which the Kb was 2 µM in data set [1] and 0.037 µM in data set [3]. The solubility in data set [4] is 1100 µM.

A word on the solubility: it is the concentration that dissolves in the medium under given conditions. As usually defined, the IC50 is the concentration that gives 50% inhibition. The low end stands for greater potency, the high end for weaker potency.
